# Assay results published in article PMC3025495 (The lancet oncology, 2010).
# Where two headings read alike, the source gives them in different places.
# How the values were obtained:
# [1] = system: human hematopoietic progenitors: common myeloid precursors; test: Methylcellulose-based in vitro colony forming assay, common myeloid precursors; type: cell-based; settings: read-out: IC50, growth inhibition of common myeloid precursors
# BH3-only proteins = settings: no reference printed with the sentence; cited from earlier work
# [2] = system: human hematopoietic progenitors: erythroid precursors; test: Methylcellulose-based in vitro colony forming assay, erythroid precursors; type: cell-based; settings: read-out: IC50, growth inhibition of erythroid precursors
# patients = settings: cited from earlier work; for clinical activity: clinical testing, [24]; for clinical activity / on-target pharmacodynamic effects on platelets: ref [23]; for dose-limiting toxicities: gossypol ref [23], obatoclax ref [24]; for on-target pharmacodynamic effects on platelets: review of toxicities, [25]–[28]
# CD3+ cells (T-cells) = test: Pharmacodynamic effect on circulating CD3+ cells; type: in vivo, human; settings: after 14 days of drug exposure (day 14 of cycle 1), at least 200 mg
# Method in brief: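 Patients with relapsed or refractory lymphoid malignancies took the test compound orally each day. Two schedules were used: days 1–14 of a 21-day cycle, or continuous dosing after a 150 mg lead-in lasting 7–14 days. Circulating CD3+ counts were compared with baseline. The P-value for the change from baseline came from a Sign-test because the data were skewed.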
# [3] = human, in vivo
# [4] = system: patients with relapsed or refractory lymphoid malignancies; settings: in vivo
# [5] = Pharmacokinetic profile in patients
# [6] = system: BCL-2 dependent human small cell lung cancer (SCLC) cell line; settings: within 2 hours of treatment; ref [11], [27]; cited from earlier work
# [7] = system: murine xenograft model of acute lymphocytic leukemia; settings: ref [11]; cited from earlier work
# animal models = test: Projected effective exposure from animal models; type: in vivo; settings: based on animal models
# [8] = system: BCL-XL and BCL-2 over expressing prolymphocytic murine cell lines; settings: coimmunoprecipitation; ref [11], [27]; cited from earlier work
# [9] = system: xenograft model of mantle cell lymphoma; settings: ref [11]; cited from earlier work
# [10] = system: patients with relapsed or refractory lymphoid malignancies; test: Phase 1 dose-escalation study: toxicity and DLT
# hematological cell lines = settings: in 11 of 23 hematological cell lines, ref [10]; cited from earlier work
# [11] = system: relapsed/refractory lymphoid malignancies; test: Tumor response and survival; type: in vivo, human
# clinical = settings: human, in vivo
# circulating platelets = test: Pharmacodynamic effect on circulating platelets; type: in vivo, human; settings: platelet nadir versus navitoclax AUC, n=35 patients
# [12] = Grade 1/2, Continuous (21/21) Schedule MTD 325 mg (N=5)
# [13] = Grade 1/2, Intermittent (14/21) Schedule All Patients (N=38)
# [14] = Grade 3/4, Continuous (21/21) Schedule All Patients (N=17)
# [15] = Grade 3/4, Continuous (21/21) Schedule MTD 325 mg (N=5)
# [16] = Grade 3/4, Intermittent (14/21) Schedule All Patients (N=38)
# [17] = Grade 3/4, Intermittent (14/21) Schedule MTD 315 mg (N=9)
structure (smiles),measurement,setting,value
CN(C)CC[C@H](CSc1ccccc1)Nc1ccc(S(=O)(=O)NC(=O)c2ccc(N3CCN(Cc4ccccc4-c4ccc(Cl)cc4)CC3)cc2)cc1[N+](=O)[O-] [ABT-737],IC50,[1],900 nM
same,binding affinity relative to previously reported compounds,BH3-only proteins,two to three orders of magnitude greater
same,IC50,[2],1000 nM
COC1=CC(c2cc3ccccc3[nH]2)=N/C1=C\c1[nH]c(C)cc1C [obatoclax],clinical activity,patients,little to no clinical activity
same,dose-limiting toxicities,patients,Infusion-related somnolence and neurologic symptoms
same,on-target pharmacodynamic effects on platelets,patients,no on-target pharmacodynamic effects on platelets
CC1(C)CCC(c2ccc(Cl)cc2)=C(CN2CCN(c3ccc(C(=O)NS(=O)(=O)c4ccc(N[C@H](CCN5CCOCC5)CSc5ccccc5)c(S(=O)(=O)C(F)(F)F)c4)cc3)CC2)C1 [Navitoclax],median reduction of circulating CD3+ cells,CD3+ cells (T-cells),241 CD3+ cells/µl
same,dose levels at which projected effective exposure was achieved,[3],at least 315 mg/day
same,t½,[3]; 315 mg,15·1 ± 3·0 h
same,increase of oral bioavailability by food,[3]; po,approximately 20%
same,CL/F (apparent oral clearance),"[3]; po, 315 mg",4·1 ± 2·1 L/h
same,"All Infections, patients n (%)",[4]; human,14 (82%)
same,"Herpes Zoster, patients n (%)",[4]; human,1 (6%)
same,dose selected for phase II study,[4]; human,325 mg
same,"grade 1/2 fatigue, number of patients",[4]; human,21 patients
same,"grade 3/4 neutropenia, number of patients",[4]; human,17 patients
same,"grade 3/4 thrombocytopenia, number of patients",[4]; human,29 patients
same,recommended phase 2 dose,[4]; human,325 g/day
same,patients who developed respiratory infections and/or bronchitis,[4],Eight
same,patients who withdrew their consent for treatment,[4],6 patients
same,time to peak concentrations (Cmax) post-dose,"[5]; 14/21-day schedule, overall",approximately 9 hours
same,detection in urine (renal elimination),[5]; 24-hour urine collection after dosing on C1 D–3,could not be detected
same,dose dependence of exposure,[5]; between 10 mg and 440 mg,dose-proportional
same,cytochrome c,[6],increase
same,cytosolic BAX,[6],dose-dependent decrease
same,tumor response in xenograft,[7],durable and complete tumor regressions
same,projected effective exposure (AUC),animal models,55000 to 88000 ng·h/mL
same,BIM:BCL-2 family protein interactions,[8],dose-dependent decrease
same,effect on cure rate of rituximab plus chemotherapy,[9],significantly improved
same,"All Infections, patients n (%)",[10]; [12],5 (100%)
same,"Herpes Zoster, patients n (%)",[10]; [12],1 (20%)
same,"All Infections, patients n (%)",[10]; [13],25 (66%)
same,"Herpes Zoster, patients n (%)",[10]; [13],0
same,"All Infections, patients n (%)","[10]; Grade 1/2, Intermittent (14/21) Schedule MTD 315 mg (N=9)",8 (89%)
same,"All Infections, patients n (%)",[10]; [14],0
same,"Herpes Zoster, patients n (%)",[10]; [14],0
same,"All Infections, patients n (%)",[10]; [15],0
same,"Herpes Zoster, patients n (%)",[10]; [15],0
same,"All Infections, patients n (%)",[10]; [16],6 (16%)
same,"Herpes Zoster, patients n (%)",[10]; [16],1 (3%)
same,"All Infections, patients n (%)",[10]; [17],1 (11%)
same,"Herpes Zoster, patients n (%)",[10]; [17],0
same,safe tolerated dose,"[10]; intermittent (14/21) schedule, oral once daily",315 mg
same,patients who required at least one dose reduction,[10]; overall dose levels,11 patients
same,EC50,hematological cell lines,< 1000 nM
same,median PFS,"[11]; 16 patients with follicular lymphoma, IQR 42-92",88 days
same,patients achieving a PR,[11]; CLL/SLL patients with measurable adenopathy,8 of 16
same,PR in NK/T-cell lymphoma,[11]; NK/T-cell lymphoma,single patient
same,median overall survival,[11]; all 20 patients with CLL/SLL,has not been reached
same,median PFS,"[11]; all 20 patients with CLL/SLL, IQR 49-309",246 days
same,reduction in leukemia cells,[11]; all seven patients with CLL,≥ 50%
same,patients with measurable tumor reduction,[11]; follicular lymphoma,6 of 16
same,patients with some tumor reduction,"[11]; patients with evaluable adenopathy, all dose levels",21 of 46
same,"cycles until response, median (range)",[11]; responders across dose levels and tumor types,3.5 (2–10) cycles
same,half-life,clinical,~17 h
same,severity of the platelet nadirs,circulating platelets,concentration dependent
Cc1cc2c(C(C)C)c(O)c(O)c(C=O)c2c(O)c1-c1c(C)cc2c(C(C)C)c(O)c(O)c(C=O)c2c1O [gossypol],clinical activity,patients,little to no clinical activity
same,dose-limiting toxicities,patients,gastrointestinal side effects
same,on-target pharmacodynamic effects on platelets,patients,no on-target pharmacodynamic effects on platelets
